Source: ChEMBL document CHEMBL4024777, “Discovery of LY3104607: A Potent and Selective G Protein-Coupled Receptor 40 (GPR40) Agonist with Optimized Pharmacokinetic Properties to Support Once Daily Oral Treatment in Patients with Type 2 Diabetes Mellitus” (J Med Chem, 2018)
The source made the active and inactive calls. The calls are words filed in the database; no cut-off is given here.

What was measured:
[1] = Metabolic stability in rat microsomes assessed as compound metabolized after 30 mins; format: ADME, Microsome; conditions: read-out: Drug metabolism
Procedure, shortened: (§1)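 Compound incubated 30 min with liver microsomes from mouse, rat, dog or human. Percent of compound metabolized recorded, as mean (SEM, n).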

[2] = AUC (0 to 24 hrs) in Beagle dog at 300 mg/kg, po; format: ADME, organism-based, Canis lupus familiaris; design: time < 24 hr, dose 300 mg/kg, route oral; conditions: in vivo
[3] = Tmax in Beagle dog at 3 mg/kg, po; format: ADME, organism-based, Canis lupus familiaris; conditions: in vivo
Procedure, shortened: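 Fasted dogs dosed orally at 3 mg/kg. […] Bioavailability is derived relative to the 1 mg/kg IV dose.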

[4] = Cmax in Sprague-Dawley rat at 1 mg/kg, po; format: ADME, organism-based; design: dose 1 mg/kg, route oral; conditions: in vivo
[5] = Lipophilicity, log P of the compound; format: physicochemical; conditions: octanol/water
[6] = Half life in Sprague-Dawley rat at 1 mg/kg, po; format: ADME, organism-based; conditions: in vivo
[7] = Dissociation constant, pKa of the compound; format: physicochemical
[8] = Oral bioavailability in Sprague-Dawley rat at 1 mg/kg; format: ADME, organism-based; conditions: in vivo
Procedure, shortened: (§2)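 Fasted rats given oral doses of 1 mg/kg. […] Bioavailability is calculated against the 1 mg/kg IV group.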

[9] = Drug metabolism in dog hepatocytes assessed as metabolite-B formation; format: ADME, cell-based, Canis lupus familiaris, Hepatocyte
[10] = biological target: T1, Free fatty acid receptor 1 (Homo sapiens, UniProt O14842); assay: Agonist activity at human GPR40 receptor expressed in HEK293 cells assessed as increase in intracellular calcium flux after 2.5 hrs measured over 3 mins by calcium 4 dye-based FLIPR assay; format: functional, cell-based
T1 sequence (O14842 whole entry): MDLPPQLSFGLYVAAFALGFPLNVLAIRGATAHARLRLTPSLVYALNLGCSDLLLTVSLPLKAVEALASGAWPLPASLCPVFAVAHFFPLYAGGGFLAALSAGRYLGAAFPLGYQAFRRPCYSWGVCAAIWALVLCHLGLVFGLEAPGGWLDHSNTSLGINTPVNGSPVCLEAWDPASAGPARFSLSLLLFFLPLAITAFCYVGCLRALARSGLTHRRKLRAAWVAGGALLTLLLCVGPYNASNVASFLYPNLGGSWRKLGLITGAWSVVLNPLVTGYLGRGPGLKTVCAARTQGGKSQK
Procedure, shortened: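 Calcium flux was read by FLIPR in cells carrying recombinant human GPR40. Percent stimulation is relative to the response to 100 µM linoleic acid. EC50 is reported with SEM and n.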

Rattus norvegicus = assay: Toxicity in Zucker fa/fa rat assessed as alteration in food consumption at 1 to 10 mg/kg, po; format: organism-based; conditions: in vivo
Procedure, shortened: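 Male Zucker fa/fa rats, 10 weeks old, given daily oral doses of 1, 3 or 10 mg/kg for 21 days. Body weight and food consumption tracked, with a reference agonist as positive control.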

[11] = biological target: Free fatty acid receptor 1 (Rattus norvegicus) (UniProt Q8K3T4); assay: Agonist activity at rat PK-tagged GPR40 expressed in human U2OS cells assessed as EA-tagged beta-arrestin recruitment after 90 mins in presence of 1 % heat inactivated FBS by beta-galactosidase reporter gene assay relative to untreated control; format: cell-based
Sequence of Free fatty acid receptor 1 (Rattus norvegicus) (Q8K3T4 whole entry): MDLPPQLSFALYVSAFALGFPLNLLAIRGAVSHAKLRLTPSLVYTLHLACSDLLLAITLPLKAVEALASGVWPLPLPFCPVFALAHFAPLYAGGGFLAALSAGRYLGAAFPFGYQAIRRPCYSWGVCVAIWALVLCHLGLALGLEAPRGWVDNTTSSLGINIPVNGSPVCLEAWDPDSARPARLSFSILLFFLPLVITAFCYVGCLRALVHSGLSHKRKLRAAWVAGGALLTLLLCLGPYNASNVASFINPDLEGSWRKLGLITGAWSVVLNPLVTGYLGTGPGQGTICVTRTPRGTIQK

[12] = Metabolic stability in mouse microsomes assessed as compound metabolized after 30 mins; format: ADME, Microsome; conditions: read-out: Drug metabolism; procedure, shortened: as §1
[13] = Solubility of the compound in DMSO at pH 7.4 by aqueous precipitation assay; format: physicochemical
Procedure, shortened: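 DMSO stock diluted into aqueous buffer at pH 7.4 in a precipitation assay. Result reported as the last soluble concentration, upper limit 100 µM.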

[14] = AUC (0 to 24 hrs) in Beagle dog at 100 mg/kg, po; format: ADME, organism-based, Canis lupus familiaris; design: time < 24 hr, dose 100 mg/kg, route oral; conditions: in vivo
[15] = biological target: T2, Peroxisome proliferator-activated receptor alpha (Homo sapiens) (UniProt Q07869); assay: Agonist activity at GAL4-fused human PPARalpha expressed in African green monkey CV1 cells up to 30 uM after 24 hrs by luciferase reporter gene assay; format: cell-based
T2 sequence (whole entry): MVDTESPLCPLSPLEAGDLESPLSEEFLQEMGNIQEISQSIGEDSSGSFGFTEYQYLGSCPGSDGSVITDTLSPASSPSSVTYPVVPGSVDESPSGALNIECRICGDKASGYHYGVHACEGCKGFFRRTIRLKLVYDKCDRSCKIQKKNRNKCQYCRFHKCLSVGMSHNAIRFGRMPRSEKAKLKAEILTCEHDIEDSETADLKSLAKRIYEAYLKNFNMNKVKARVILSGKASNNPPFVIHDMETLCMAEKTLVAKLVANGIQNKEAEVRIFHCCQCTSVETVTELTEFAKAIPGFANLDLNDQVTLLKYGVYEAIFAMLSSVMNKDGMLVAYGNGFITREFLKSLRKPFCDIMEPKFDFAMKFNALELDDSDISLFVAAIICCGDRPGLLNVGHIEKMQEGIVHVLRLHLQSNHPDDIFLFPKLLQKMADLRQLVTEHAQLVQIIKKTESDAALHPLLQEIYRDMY
Procedure, shortened: (§3)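 PPAR alpha, delta and gamma binding and functional activity were each tested at concentrations up to 30 µM.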

[16] = Protein binding in plasma (unknown origin) by equilibrium dialysis assay; format: ADME, cell-free; conditions: read-out: PPB
[17] = Tmax in Sprague-Dawley rat at 100 mg/kg, po; format: ADME, organism-based; conditions: in vivo
[18] = Aqueous solubility of the compound at pH 7.4; format: physicochemical
Procedure, shortened: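 Solubility was measured by DMSO/aqueous precipitation at pH 7.4 and reported as the last soluble concentration.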

[19] = Metabolic stability in human microsomes assessed as compound metabolized after 30 mins; format: ADME, Microsome; conditions: read-out: Drug metabolism; procedure, shortened: as §1
[20] = Tmax in Sprague-Dawley rat at 500 mg/kg, po; format: ADME, organism-based; conditions: in vivo
[21] = biological target: T3, Peroxisome proliferator-activated receptor gamma (Homo sapiens) (UniProt P37231); assay: Displacement of [3H]-agonist from human PPARgamma expressed in baculovirus infecetd Sf9 cells system up to 30 uM after 10 hrs in presence of DR2 by scintillation proximity assay; procedure, shortened: as §3
T3 sequence (whole entry): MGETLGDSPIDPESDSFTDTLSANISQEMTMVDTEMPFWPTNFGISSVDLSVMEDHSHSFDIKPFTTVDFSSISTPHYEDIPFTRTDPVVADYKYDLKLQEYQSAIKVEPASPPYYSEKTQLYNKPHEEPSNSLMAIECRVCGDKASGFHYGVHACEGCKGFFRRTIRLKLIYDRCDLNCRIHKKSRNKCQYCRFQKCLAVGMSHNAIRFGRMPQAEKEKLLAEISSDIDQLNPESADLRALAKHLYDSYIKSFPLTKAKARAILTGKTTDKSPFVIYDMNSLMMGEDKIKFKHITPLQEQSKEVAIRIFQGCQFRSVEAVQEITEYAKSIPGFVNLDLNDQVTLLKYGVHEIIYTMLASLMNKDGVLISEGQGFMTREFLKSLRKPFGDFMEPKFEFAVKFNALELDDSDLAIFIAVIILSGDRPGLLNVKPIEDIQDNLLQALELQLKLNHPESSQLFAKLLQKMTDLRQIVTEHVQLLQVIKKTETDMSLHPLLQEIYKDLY

[22] = Tmax in Beagle dog at 100 mg/kg, po; format: ADME, organism-based, Canis lupus familiaris; conditions: in vivo
Procedure, shortened: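 Dogs dosed orally at 30, 100 or 300 mg/kg, N = 2 per dose.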

[23] = Intrinsic clearance in human hepatocytes; format: ADME, cell-based, Hepatocyte
[24] = Clearance in Sprague-Dawley rat at 1 mg/kg, iv; format: ADME, organism-based; conditions: in vivo
[25] = Intrinsic clearance in human microsomes; format: ADME, Microsome
[26] = Tmax in Sprague-Dawley rat at 1 mg/kg, po; format: ADME, organism-based; conditions: in vivo; procedure, shortened: as §2
[27] = Drug metabolism in mouse hepatocytes assessed as glucuronidation; format: ADME, cell-based, Hepatocyte
[28] = Cmax in Beagle dog at 300 mg/kg, po; format: ADME, organism-based, Canis lupus familiaris; design: dose 300 mg/kg, route oral; conditions: in vivo
[29] = biological target: T1, Free fatty acid receptor 1; assay: Agonist activity at human PK-tagged GPR40 expressed in HEK293 cells assessed as EA-tagged beta-arrestin recruitment after 90 mins in presence of 1 % heat inactivated FBS by beta-galactosidase reporter gene assay relative to untreated control; format: cell-based
[30] = Cmax in Beagle dog at 30 mg/kg, po; format: ADME, organism-based, Canis lupus familiaris; design: dose 30 mg/kg, route oral; conditions: in vivo

CC#C[C@@H](CC(=O)O)c1ccc(OCc2ccc3nc(-c4c(C)cccc4C)nn3c2)cc1
metabolised at 0.5 h [1]: 10%
AUC(0-t) at 24 h [2]: 4010 µg·h/mL
Tmax [3]: 0.67 h
Cmax [4]: 3.38 µg/mL
logP [5]: 4.8
half-life [6]: 4.68 h
pKa [7]: 4.3
bioavailability [8]: 93%
Drug metabolism [9]: Metabolite_Detected
EC50 [10]: 11 nM
Activity (Rattus norvegicus): Non-Toxic
%max [11]: 130%
metabolised at 0.5 h [12]: 7%
solubility kinetic [13]: > 100 µM
AUC(0-t) at 24 h [14]: 3320 µg·h/mL
Activity [15]: inactive
fraction unbound [16]: < 0.01
Tmax [17]: 5.3 h
solubility [18]: > 100 µM
metabolised at 0.5 h [19]: 5%
Tmax [20]: 6.7 h
Activity [21]: inactive
Tmax [22]: 3 h
K [23]: 0.099 h⁻¹
clearance [24]: 1.32 mL/min/kg
K [25]: < 0.0009 h⁻¹
Tmax [26]: 0.25 h
Drug metabolism [27]: Metabolite_Detected
Cmax [28]: 277 µg/mL
%max [29]: 124%
Cmax [30]: 126 µg/mL
